Tests used:
Type in all cases: functional
[1] = tested on: Mus musculus; test: The compound was evaluated for inhibition of edema induced by histamine at 10 mg/mL
Outline: (§1)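 Female albino mice (22 ± 2 g, local breed), six per group, housed in eights with free food and water, acclimatised at least 2 days. Compound given orally at 100 mg/kg; 60 min later 0.01 mL of the phlogistic agent (histamine or serotonin) injected subcutaneously into the right hind paw plantar surface. Paw edema measured with a dial thickness gauge; effect expressed as percent inhibition.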

[2] = tested on: Mus musculus; test: Gastric ulcerogenic activity at a dose of 300 mg/kg: 8 mice were considered for the test
Outline: (§2)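 Mice fasted 24 h with water available. Compound in methyl cellulose vehicle given by oral gavage at 0.5 mL/100 g body weight. Animals were killed after 4 h and stomachs examined for lesions under a dissecting microscope. Read-out: ulcer incidence per group of 8 and lesion length (mm/mouse ± SE).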

[3] = tested on: Mus musculus; test: The compound was evaluated for inhibition of edema induced by arachidonic acid at 1 mg/mL
Outline: (§3)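 Mice, six per group, dosed orally at 100 mg/kg. After 60 min, 0.01 mL of phlogistic agent (arachidonic acid or bradykinin) was injected subcutaneously into the right hind paw plantar surface. Edema was measured by dial thickness gauge and the effect expressed as percent inhibition.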

[4] = tested on: Mus musculus; test: Gastric ulcerogenic activity at a dose of 60 mg/kg; outline: as §2
[5] = tested on: Mus musculus; test: Gastric ulcerogenic activity at a dose of 100 mg/kg; outline: as §2
[6] = tested on: Mus musculus; test: Gastric ulcerogenic activity at a dose of 60 mg/kg: 8 mice were considered for the test; outline: as §2
[7] = tested on: Mus musculus; test: The compound was evaluated for inhibition of edema induced by bradykinin at 100 ug/mL; outline: as §3
[8] = tested on: Mus musculus; test: Intestinal ulcerogenic activity at a dose of 60 mg/kg
Outline: (§4)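 Fed animals were gavaged with compound on 3 consecutive days and killed 24 h after the last dose. Intestines were examined for ulcers. Read-out: ulcer incidence per group of 8 and lesion length (mm/mouse ± SE).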

[9] = organism: Mus musculus; test: Analgesic activity in mice; set-up: concentration or dose not given beside the values
Outline: (§5)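 Female albino mice (22 ± 2 g, local breed), groups of eight, dosed orally at 100 mg/kg as a suspension in 5% gum arabic syrup. After 1 h, 3% acetic acid was given ip at 300 mg/kg. Stretches were counted over 10 min, starting 5 min after injection. Percent activity = |n − n'|/n × 100 against syrup-only controls (n = 6).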

[10] = tested on: Mus musculus; test: Gastric ulcerogenic activity at a dose of 300 mg/kg; outline: as §2
[11] = tested on: Mus musculus; test: Intestinal ulcerogenic activity at a dose of 300 mg/kg: 8 mice were considered for the test; outline: as §4
[12] = tested on: Mus musculus; test: Intestinal ulcerogenic activity at a dose of 100 mg/kg: 8 mice were considered for the test; outline: as §4
[13] = tested on: Mus musculus; test: Intestinal ulcerogenic activity at a dose of 60 mg/kg:group of 8 mouse considered for the test; outline: as §4
[14] = tested on: Mus musculus; test: Inhibitory activity against carrageenan induced paw edema in mice; set-up: concentration or dose not given beside the values
[15] = tested on: Mus musculus; test: The compound was evaluated for inhibition of edema induced by serotonin at 250 ug/mL; outline: as §1
[16] = tested on: Mus musculus; test: Antiinflammatory activity against CPE in mice following peroral administration of 60 mg/kg; conditions: route oral
Outline: (§6)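 Female albino mice (22 ± 2 g), six per group, dosed orally. After 60 min, 0.01 mL of 2% carrageenan was injected subcutaneously into the right hind paw plantar surface. Edema was read with a dial thickness gauge 3 h later. ED50 was given in mg/kg po with 95% confidence limits.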

[17] = tested on: Mus musculus; test: Intestinal ulcerogenic activity at a dose of 300 mg/kg; outline: as §4
[18] = tested on: Mus musculus; test: The compound was evaluated for inhibition of edema induced by PGE at […]
Outline: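 Mice, six per group, dosed orally at 100 mg/kg. After 60 min, PGE2 (20 μg/0.01 mL) was injected subcutaneously into the right hind paw plantar surface. Edema was measured with a dial thickness gauge and the effect expressed as percent inhibition.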

[19] = tested on: Mus musculus; test: Gastric ulcerogenic activity at a dose of 100 mg/kg: 8 mice were considered for the test; outline: as §2
[20] = tested on: Mus musculus; test: Intestinal ulcerogenic activity at a dose of 100 mg/kg; outline: as §4
[21] = tested on: Mus musculus; test: Intestinal ulcerogenic activity at a dose of 60 mg/kg: 8 mice were considered for the test; outline: as §4
[22] = tested on: Mus musculus; test: Gastric ulcerogenic activity at a dose of 30 mg/kg; outline: as §2
[23] = tested on: Mus musculus; test: Gastric ulcerogenic activity at a dose of 300 mg/kg:group of 8 mouse considered for the test; outline: as §2
[24] = tested on: Mus musculus; test: Intestinal ulcerogenic activity at a dose of 100 mg/kg: group of 8 mice were considered for the test; outline: as §4
[25] = tested on: Mus musculus; test: Intestinal ulcerogenic activity at a dose of 30 mg/kg: group of 8 mice were considered for the test; outline: as §4
[26] = tested on: Mus musculus; test: Gastric ulcerogenic activity at a dose of 100 mg/kg:group of 8 mouse considered for the test; outline: as §2
[27] = tested on: Mus musculus; test: Intestinal ulcerogenic activity at a dose of 30 mg/kg; outline: as §4
[28] = tested on: Mus musculus; test: Gastric ulcerogenic activity at a dose of 30 mg/kg:group of 8 mouse considered for the test; outline: as §2
[29] = tested on: Mus musculus; test: Antiinflammatory activity against CPE in mice following peroral administration of 30 mg/kg; conditions: route oral; outline: as §6
[30] = tested on: Mus musculus; test: Intestinal ulcerogenic activity at a dose of 300 mg/kg: group of 8 mice were considered for the test; outline: as §4
[31] = tested on: Mus musculus; test: Gastric ulcerogenic activity at a dose of 50 mg/kg; outline: as §2
[32] = tested on: Mus musculus; test: Gastric ulcerogenic activity at a dose of 20 mg/kg: 8 mice were considered for the test; outline: as §2
[33] = tested on: Mus musculus; test: Intestinal ulcerogenic activity at a dose of 20 mg/kg: 8 mice were considered for the test; outline: as §4
[34] = tested on: Mus musculus; test: Gastric ulcerogenic activity at a dose of 20 mg/kg; outline: as §2
[35] = tested on: Mus musculus; test: Intestinal ulcerogenic activity at a dose of 50 mg/kg; outline: as §4
[36] = tested on: Mus musculus; test: Intestinal ulcerogenic activity at a dose of 50 mg/kg: 8 mice were considered for the test; outline: as §4
[37] = tested on: Mus musculus; test: Antiinflammatory activity against CPE in mice following peroral administration of 20 mg/kg; conditions: route oral; outline: as §6
[38] = tested on: Mus musculus; test: Gastric ulcerogenic activity at a dose of 50 mg/kg: 8 mice were considered for the test; outline: as §2
[39] = tested on: Mus musculus; test: Intestinal ulcerogenic activity at a dose of 20 mg/kg; outline: as §4
[40] = organism: Mus musculus; test: Analgesic activity in mice.; outline: as §5
[41] = tested on: Mus musculus; test: The compound was evaluated for inhibition of edema induced by bradykinin at 100 micro g/mL; outline: as §3
[42] = tested on: Mus musculus; test: Gastric ulcerogenic activity at a dose of 10 mg/kg; outline: as §2
[43] = tested on: Mus musculus; test: Inhibitory activity against carrageenan induced mouse paw edema in mice.
[44] = tested on: Mus musculus; test: Intestinal ulcerogenic activity at a dose of 10 mg/kg; outline: as §4
[45] = tested on: Mus musculus; test: Antiinflammatory activity against CPE in mice following peroral administration of 10 mg/kg; conditions: route oral; outline: as §6
[46] = tested on: Mus musculus; test: Intestinal ulcerogenic activity at a dose of 10 mg/kg; 8 mice were considered for the test; outline: as §4
[47] = tested on: Mus musculus; test: Gastric ulcerogenic activity at a dose of 10 mg/kg: 8 mice were considered for the test; outline: as §2
[48] = tested on: Mus musculus; test: The compound was evaluated for inhibition of edema induced by serotonin at 250 micro g/mL; outline: as §1

Row | SMILES | Inhibition [1] [%] | Inhibition [3] [%] | Inhibition [7] [%] | Analgesic activity [9] [%] | Inhibition [14] [%] | Inhibition [15] [%] | Inhibition [18] [%] | Lesion length [20] [mm mice-1] | further results
1 | O=c1oc2ccc(Cl)cc2n1CCc1ccccn1 | 9 | 42 | 7 | 96.96 | 62.3 | 10.5 | 64.8 | 0 | Ulcer incidence [2]: 4 number/group; Lesion length [4]: 0 mm mice-1; Lesion length [5]: 0.2 mm mice-1; Ulcer incidence [6]: 0 number/group; Lesion length [8]: 0 mm mice-1; Lesion length [10]: 0.9 mm mice-1; Ulcer incidence [11]: 1 number/group; Ulcer incidence [12]: 0 number/group; Ulcer incidence [13]: 0 number/group; ED50 [16]: 63 mg/kg; Lesion length [17]: 0.1 mm mice-1; Ulcer incidence [19]: 1 number/group
2 | O=c1oc2ccccc2n1CCc1ccncc1 | 7.6 | 38.9 | 6.4 | 96.06 | 59.1 | 9.4 | 62.2 | 0 | Ulcer incidence [2]: 5 number/group; Lesion length [4]: 0 mm mice-1; Lesion length [5]: 0 mm mice-1; Ulcer incidence [6]: 0 number/group; Lesion length [8]: 0 mm mice-1; Lesion length [10]: 0.9 mm mice-1; Ulcer incidence [11]: 2 number/group; Ulcer incidence [12]: 0 number/group; Ulcer incidence [21]: 0 number/group; ED50 [16]: 57 mg/kg; Lesion length [17]: 0.1 mm mice-1; Ulcer incidence [19]: 0 number/group
3 | COc1ccc(C(=O)c2ccc3c(c2)oc(=O)n3CCc2ccccn2)cc1 | 5.4 | 40 | 13 | 80.34 | 30.8 | 9.9 |  |  | 
4 | O=C(c1ccc2c(c1)oc(=O)n2CCc1ccccn1)c1ccccc1Cl | 5 | 46 | 6.4 | 91.74 | 37.1 | 18.2 | 53 | 0 | Lesion length [22]: 0 mm mice-1; Lesion length [5]: 0 mm mice-1; Ulcer incidence [23]: 2 number/group; Ulcer incidence [24]: 0 number/group; Ulcer incidence [25]: 0 number/group; Ulcer incidence [26]: 0 number/group; Lesion length [27]: 0 mm mice-1; Lesion length [10]: 0.4 mm mice-1; Ulcer incidence [28]: 0 number/group; ED50 [29]: 25.5 mg/kg; Lesion length [17]: 0.2 mm mice-1; Ulcer incidence [30]: 0 number/group
5 | O=c1oc2ccccc2n1CCc1ccccn1 | 5.5 | 41.3 | 6 | 92.17 | 55.2 | 10.2 | 56.2 | 0 | Ulcer incidence [2]: 4 number/group; Lesion length [4]: 0 mm mice-1; Ulcer incidence [6]: 0 number/group; Lesion length [8]: 0 mm mice-1; Lesion length [10]: 0.7 mm mice-1; Ulcer incidence [11]: 0 number/group; Ulcer incidence [12]: 0 number/group; Ulcer incidence [21]: 0 number/group; ED50 [16]: 55 mg/kg; Lesion length [17]: 0.07 mm mice-1; Ulcer incidence [19]: 1 number/group
6 | O=c1oc2ccc(Cl)cc2n1CCc1ccncc1 | 11 | 51.2 | 9 | 100 | 68.5 | 13.1 | 68 | 0.15 | Lesion length [31]: 0 mm mice-1; Lesion length [5]: 0.4 mm mice-1; Ulcer incidence [32]: 0 number/group; Ulcer incidence [33]: 0 number/group; Lesion length [34]: 0 mm mice-1; Lesion length [35]: 0 mm mice-1; Ulcer incidence [12]: 0 number/group; Ulcer incidence [36]: 0 number/group; ED50 [37]: 18.2 mg/kg; Ulcer incidence [38]: 0 number/group; Lesion length [39]: 0 mm mice-1; Ulcer incidence [19]: 1 number/group
7 | CC(=O)c1ccc2c(c1)oc(=O)n2CCc1ccncc1 |  |  |  | 38.46 | 10.3 |  |  |  | 
8 | CC(=O)c1ccc2c(c1)oc(=O)n2CCc1ccccn1 |  |  |  | 48.74 | 5.6 |  |  |  | 
9 | O=C(c1ccccc1Cl)c1cc2oc(=O)n(CCc3ccccn3)c2cc1Cl | 10 | 37 | 7.6 | 72.67 | 19.7 | 9 |  |  | 
10 | O=C(c1ccccc1)c1ccc2c(c1)oc(=O)n2CCc1ccccn1 | 6 | 32 | 11 | 79.49 | 37.1 | 9.8 |  |  | 
11 | O=C(c1ccc2c(c1)oc(=O)n2CCc1ccncc1)c1ccccc1Cl | 7.4 | 39 | 7 | 84.35 | 38.6 | 10 |  |  | 
12 | O=C(c1ccccc1)c1ccc2c(c1)oc(=O)n2CCc1ccncc1 | 8.5 | 36.5 | 10 | 85.47 | 46.5 | 14.1 |  |  | 
13 | COc1ccc(C(=O)c2ccc3c(c2)oc(=O)n3CCc2ccncc2)cc1 | 8 | 32 | 10 | 75.21 | 25.9 | 15 |  |  | 
14 | CC(=O)Oc1ccccc1C(=O)O [ASPIRIN] |  |  |  |  |  |  |  |  | Analgesic activity [40]: 58.26%
15 | COc1ccc2c(c1)c(CC(=O)O)c(C)n2C(=O)c1ccc(Cl)cc1 [INDOMETHACIN] | 14.7 | 37 |  |  |  |  |  |  | Inhibition [41]: 13.4%; Lesion length [42]: 0.6 mm mice-1; Inhibition [43]: 21.1%; Lesion length [44]: 0.4 mm mice-1; ED50 [45]: 7.5 mg/kg; Ulcer incidence [46]: 8 number/group; Ulcer incidence [47]: 7 number/group; Inhibition [48]: 10.3%
